Experimental data reported in ChEMBL document CHEMBL4325893, “Synthesis and antibacterial profiles of targeted triclosan derivatives” (2019).
Converted amounts (≈) assume the structure as drawn.

How the values were obtained:
[1] = Antibacterial activity against Salmonella enterica subspecies enterica serotype Virchow NCTC 5742 after 18 hrs; assay type: functional, Salmonella enterica subsp. enterica serovar Virchow; settings: NCTC 5742, 18 h
Outline: (§1)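 Broth microdilution in Nutrient Broth No. 2; stocks in ethanol diluted to 0.01–128 µg/ml (triclosan) or 0.25–256 µg/ml (glycosides). Overnight 37 °C NB2 cultures diluted 1 in 10^4 in saline and added to the dilutions. Incubation at 37 °C with agitation, OD read every 15 min; MIC is the lowest concentration preventing any OD rise after 18 h.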

[2] = tested on: Escherichia coli; experiment: Antibacterial activity against Escherichia coli OCC 122 after 18 hrs; assay type: functional; settings: OCC 122, 18 h; outline: as §1
[3] = tested on: Escherichia coli; experiment: Antibacterial activity against Escherichia coli ATCC 35218 after 18 hrs; assay type: functional; settings: ATCC 35218, 18 h; outline: as §1
[4] = Antibacterial activity against Salmonella enterica subspecies enterica serotype Infantis OCC 2133 after 18 hrs; assay type: functional, Salmonella enterica subsp. enterica serovar Infantis; settings: OCC 2133, 18 h; outline: as §1
[5] = tested on: Enterococcus faecalis; experiment: Antibacterial activity against Enterococcus faecalis ATCC 29212 after 18 hrs; assay type: functional; settings: ATCC 29212, 18 h; outline: as §1
[6] = tested on: Staphylococcus epidermidis; experiment: Antibacterial activity against Staphylococcus epidermidis ATCC 14990 after 18 hrs; assay type: functional; settings: ATCC 14990, 18 h; outline: as §1
[7] = tested on: Aeromonas hydrophila; experiment: Antibacterial activity against Aeromonas hydrophila OCC 778 after 18 hrs; assay type: functional; settings: OCC 778, 18 h; outline: as §1
[8] = tested on: Escherichia coli; experiment: Antibacterial activity against Escherichia coli ATCC 8739 after 18 hrs; assay type: functional; settings: ATCC 8739, 18 h; outline: as §1
[9] = tested on: Staphylococcus aureus; experiment: Antibacterial activity against Staphylococcus aureus ATCC 25923 after 18 hrs; assay type: functional; settings: ATCC 25923, 18 h; outline: as §1
[10] = Antibacterial activity against Salmonella enterica subspecies enterica serotype Poona NCTC 4840 after 18 hrs; assay type: functional, Salmonella enterica subsp. enterica serovar Poona; settings: NCTC 4840, 18 h; outline: as §1
[11] = tested on: Staphylococcus aureus; experiment: Antibacterial activity against Staphylococcus aureus OCC 104 after 18 hrs; assay type: functional; settings: OCC 104, 18 h; outline: as §1
[12] = tested on: Staphylococcus aureus; experiment: Antibacterial activity against Staphylococcus aureus ATCC 29213 after 18 hrs; assay type: functional; settings: ATCC 29213, 18 h; outline: as §1
[13] = tested on: Pseudomonas aeruginosa; experiment: Antibacterial activity against Pseudomonas aeruginosa ATCC 27853 after 18 hrs; assay type: functional; settings: ATCC 27853, 18 h; outline: as §1
[14] = tested on: Escherichia coli; experiment: Antibacterial activity against Escherichia coli ATCC 11775 after 18 hrs; assay type: functional; outline: as §1
[15] = tested on: Citrobacter freundii; experiment: Antibacterial activity against Citrobacter freundii OCC 851 after 18 hrs; assay type: functional; settings: OCC 851, 18 h; outline: as §1
[16] = Antibacterial activity against Salmonella enterica subspecies enterica serotype Pullorum OCC 273 after 18 hrs; assay type: functional, Salmonella enterica subsp. enterica serovar Pullorum; settings: OCC 273, 18 h; outline: as §1
[17] = tested on: Salmonella typhimurium; experiment: Antibacterial activity against Salmonella enterica subspecies enterica serotype typhimurium ATCC 14028 after 18 hrs; assay type: functional, Salmonella enterica subsp. enterica serovar Typhimurium; settings: ATCC 14028, 18 h; outline: as §1
[18] = tested on: Streptococcus pneumoniae; experiment: Antibacterial activity against Streptococcus pneumoniae 6305 after 18 hrs; assay type: functional; settings: Streptococcus pneumoniae, 6305, 18 h
Outline: (§2)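 Broth microdilution in Nutrient Broth No. 2. Ethanol stocks were diluted in broth to 0.01–128 µg/ml for triclosan and 0.25–256 µg/ml for glycosides. Overnight 37°C NB2 cultures were diluted 1 in 10^4 in saline and added to the wells. Plates were incubated at 37°C with OD read every 15 min after agitation. MIC was the lowest concentration giving no OD increase at 18 h.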

[19] = Antibacterial activity against Salmonella enterica subspecies enterica serotype Nottingham NCTC 7832 after 18 hrs; assay type: functional, Salmonella enterica subsp. enterica serovar Nottingham; settings: NCTC 7832, 18 h; outline: as §1
[20] = tested on: Escherichia coli; experiment: Antibacterial activity against Escherichia coli NCTC 13216 after 18 hrs; assay type: functional; settings: NCTC 13216, 18 h; outline: as §1
[21] = Antibacterial activity against Salmonella enterica subspecies enterica serotype Arizonae OCC 706 after 18 hrs; assay type: functional, Salmonella enterica subsp. enterica serovar Arizonae; settings: OCC 706, 18 h; outline: as §1
[22] = tested on: Escherichia coli; experiment: Antibacterial activity against Escherichia coli ATCC 10536 after 18 hrs; assay type: functional; settings: ATCC 10536, 18 h; outline: as §1
[23] = tested on: Enterococcus faecium; experiment: Antibacterial activity against Enterococcus faecium ATCC 19434 after 18 hrs; assay type: functional; settings: ATCC 19434, 18 h; outline: as §1
[24] = tested on: Hafnia alvei; experiment: Antibacterial activity against Hafnia alvei 13337 after 18 hrs; assay type: functional; settings: Hafnia alvei, 13337, 18 h; outline: as §1
[25] = tested on: Salmonella enteritidis; experiment: Antibacterial activity against Salmonella enterica subspecies enterica serotype Enteritidis 13076 after 18 hrs; assay type: functional, Salmonella enterica subsp. enterica serovar Enteritidis; settings: Salmonella enterica, 13076, 18 h; outline: as §1
[26] = tested on: Streptococcus agalactiae; experiment: Antibacterial activity against Streptococcus agalactiae OCC 182 after 18 hrs; assay type: functional; settings: OCC 182, 18 h; outline: as §2
[27] = tested on: Bacillus cereus; experiment: Antibacterial activity against Bacillus cereus ATCC 14579 after 18 hrs; assay type: functional; settings: ATCC 14579, 18 h; outline: as §1
[28] = tested on: Staphylococcus epidermidis; experiment: Antibacterial activity against Staphylococcus epidermidis 155 after 18 hrs; assay type: functional; settings: Staphylococcus epidermidis, 155, 18 h; outline: as §1

MIC [1]: 2 to 8 mg/L (≈ 4.74 to 19 µM)
MIC [2]: 0.5 to 4 mg/L (≈ 1.19 to 9.49 µM)
MIC [3]: 0.5 to 4 mg/L (≈ 1.19 to 9.49 µM)
MIC [4]: 2 to 8 mg/L (≈ 4.74 to 19 µM)
MIC [5]: 128 mg/L (≈ 304 µM)
MIC [6]: 0.5 mg/L (≈ 1.19 µM)
MIC [7]: 128 mg/L (≈ 304 µM)
MIC [8]: 0.5 to 4 mg/L (≈ 1.19 to 9.49 µM)
MIC [9]: 0.5 mg/L (≈ 1.19 µM)
MIC [10]: 2 to 8 mg/L (≈ 4.74 to 19 µM)
MIC [11]: 0.5 mg/L (≈ 1.19 µM)
MIC [12]: 0.5 mg/L (≈ 1.19 µM)
MIC [13]: > 256 mg/L
MIC [14]: 0.5 to 4 mg/L (≈ 1.19 to 9.49 µM)
MIC [15]: 8 mg/L (≈ 19 µM)
MIC [16]: 2 to 8 mg/L (≈ 4.74 to 19 µM)
MIC [17]: 2 to 8 mg/L (≈ 4.74 to 19 µM)
MIC [18]: 64 mg/L (≈ 152 µM)
MIC [19]: 2 to 8 mg/L (≈ 4.74 to 19 µM)
MIC [20]: 0.5 to 4 mg/L (≈ 1.19 to 9.49 µM)
MIC [21]: 2 to 8 mg/L (≈ 4.74 to 19 µM)
MIC [22]: 0.5 to 4 mg/L (≈ 1.19 to 9.49 µM)
MIC [23]: 256 mg/L (≈ 607 µM)
MIC [24]: 0.5 mg/L (≈ 1.19 µM)
MIC [25]: 2 to 8 mg/L (≈ 4.74 to 19 µM)
MIC [26]: 128 mg/L (≈ 304 µM)
MIC [27]: 128 mg/L (≈ 304 µM)
MIC [28]: 0.5 mg/L (≈ 1.19 µM)
Structure (SMILES): O[C@@H]1[C@@H](Oc2cc(Cl)ccc2Oc2ccc(Cl)cc2Cl)OC[C@@H](O)[C@H]1O
